{"data": "Measurements of several laboratories", "pH": "7.4", "note": "Each line is one published result; the experiments were not run side by side."}
{"Structure (SMILES)": "CN1CCN(c2cccc(-c3ccc4ncnc(Nc5ccc(Cl)c(C(F)(F)F)c5)c4c3)c2)CC1", "test": "shake flask", "system": "aqueous buffer", "logD": "> 4.3"}
{"Structure (SMILES)": "C=CC(=O)N1CC2(CCN(c3nc4c(c(-c5cc(O)cc6ccccc56)c3C)COC(C)(C)C4)C2)C1", "logD": 4.3}
{"Structure (SMILES)": "CN1CCN(c2ccc(-c3ccc4nncc(Nc5ccc(OC(F)(F)F)cc5)c4c3)cc2)CC1", "test": "shake flask", "system": "aqueous buffer", "logD": 5.1}
{"Structure (SMILES)": "Cn1cc2c(C(=O)O)ccc(NS(=O)(=O)c3ccc(OCC4CCC4)c(Cl)c3)c2n1", "test": "shake flask", "system": "aqueous buffer", "logD": 2}
{"Structure (SMILES)": "CNS(=O)(=O)c1ccc(Nc2ncc(C(F)(F)F)c([C@H]3CC[C@](C)(O)CC3)n2)c(C)c1", "test": "shake flask", "system": "aqueous buffer", "conditions": "1 h", "logD": 3.6}
{"Structure (SMILES)": "CN1CCN(c2cccc(-c3ccc4ncnc(Nc5ccc([N+](=O)[O-])c(C(F)(F)F)c5)c4c3)c2)CC1", "test": "shake flask", "system": "aqueous buffer", "logD": "> 3.9"}
{"Structure (SMILES)": "COc1cnc(Nc2cnnc3ccc(-c4ccc(N5CCN(C)CC5)cc4)cc23)nc1", "test": "shake flask", "system": "aqueous buffer", "logD": 3.2}
{"Structure (SMILES)": "c1cc(-c2ccc3ncnc(Nc4ncco4)c3c2)nc(N2CCOCC2)n1", "test": "shake flask", "system": "aqueous buffer", "logD": 3.4}
{"Structure (SMILES)": "CCN(CC)c1ccc(C=NNC(=O)c2ccccn2)c(O)c1", "test": "shake flask", "system": "aqueous buffer", "conditions": "24 h", "logD": 3.48}
{"Structure (SMILES)": "C=CC(=O)N1CC2(CCN(c3nc4c(c(-c5cc(O)cc6ccccc56)c3F)COC(C)(C)C4)C2)C1", "logD": 4.5}
{"Structure (SMILES)": "CNS(=O)(=O)c1ccc(Nc2ncc3cc(Cl)c(=O)n(C4CCCC4)c3n2)c(C)c1", "test": "shake flask", "system": "aqueous buffer", "conditions": "1 h", "logD": 3.8}
{"Structure (SMILES)": "Cn1cc(Nc2ncnc3ccc(-c4cccc(N5CCOCC5)c4)cc23)cn1", "test": "shake flask", "system": "aqueous buffer", "logD": 3.7}
{"Structure (SMILES)": "COCC(=O)N1CCC[C@H](C(=O)NCc2nc(-c3ccc(C#N)cc3)cs2)C1", "test": "shake flask", "system": "aqueous buffer", "logD": 1.5}
{"Structure (SMILES)": "C[C@H](O)c1cnc(NS(=O)(=O)c2ccc(C(F)(F)F)c(Cl)c2)nc1", "test": "shake flask", "system": "aqueous buffer", "logD": 0.4}
{"Structure (SMILES)": "C[C@@H]1CN(c2cccc(-c3ccc4ncnc(Nc5ncco5)c4c3)c2)C[C@H](C)O1", "test": "shake flask", "system": "aqueous buffer", "logD": "> 3.6"}
{"Structure (SMILES)": "C=CC(=O)N1CC2(CCN(c3nc4c(c(-c5c(C)ccc6[nH]ncc56)c3C#N)COC(C)(C)C4)C2)C1", "logD": 2.8}
{"Structure (SMILES)": "CN(c1ncco1)c1ncnc2ccc(-c3cccc(N4CCOCC4)c3)cc12", "test": "shake flask", "system": "aqueous buffer", "logD": 2.1}
{"Structure (SMILES)": "C=CC(=O)N1CC2(CCN(c3nc4c(c(-c5c(C)ccc6[nH]ncc56)c3C#N)CCC(C)(C)C4)C2)C1", "logD": 4.3}
{"Structure (SMILES)": "C[C@H]1[C@@H](C(=O)NCc2nc(-c3ccc(C#N)cc3)cs2)CCCN1C(=O)[C@H]1CCC(=O)O1", "test": "shake flask", "system": "aqueous buffer", "logD": 1.4}
{"Structure (SMILES)": "Clc1ccc(Nc2ncnc3ccc(-c4cccc(N5CCOCC5)c4)cc23)cc1", "test": "shake flask", "system": "aqueous buffer", "logD": "> 4.6"}
{"Structure (SMILES)": "N[C@@H](COCC(=O)N1CCC[C@H](C(=O)NCc2nc(-c3ccc(C(F)(F)F)cc3)cs2)C1)c1ccccc1", "test": "shake flask", "system": "aqueous buffer", "logD": 3}
{"Structure (SMILES)": "N=C(CC(O)c1cc2c(F)cc(F)cc2c2cc(C(F)(F)F)ccc12)Nc1ccc(Br)cc1 (stereo not shown)", "logD": 5.37}
{"Structure (SMILES)": "O=C(O)c1ccc(NS(=O)(=O)c2ccc(Cl)c(Cl)c2)cc1F", "test": "shake flask", "system": "aqueous buffer", "logD": -0.2}
{"Structure (SMILES)": "c1cc(-c2ccc3ncnc(Nc4ncco4)c3c2)cc(N2CC3(COC3)C2)c1", "test": "shake flask", "system": "aqueous buffer", "logD": "> 4"}
{"Structure (SMILES)": "O=C(NCc1nc(-c2ccc(C(F)(F)F)cc2)cs1)[C@H]1CCCN(C(=O)CO[C@H]2CCCNC2)C1", "test": "shake flask", "system": "aqueous buffer", "logD": 0.81}
{"Structure (SMILES)": "CC(C)N=c1cc2n(-c3ccc(Cl)cc3)c3ccccc3nc-2cc1Nc1ccc(Cl)cc1", "test": "shake flask", "system": "aqueous buffer", "logD": 5.76}
{"Structure (SMILES)": "O=C(O)c1ccc(NS(=O)(=O)c2ccc(Cl)c(Cl)c2)cc1", "test": "shake flask", "system": "aqueous buffer", "logD": 0.6}
{"Structure (SMILES)": "CCOCC(=O)N1CCC[C@H](C(=O)NCc2nc(-c3ccc(C#N)nc3)cs2)C1", "test": "shake flask", "system": "aqueous buffer", "logD": 1}
